The source made the active and inactive calls. The rule behind the calls is not given here.
How the values were obtained:
[1] = biological target: T1, Monoglyceride lipase (Rattus norvegicus) (UniProt Q8R431); experiment: Inhibition of MAGL in rat brain microsome using pyrenylbutanamide as substrate after 60 mins by HPLC analysis; type: microsomes
T1 sequence (whole entry): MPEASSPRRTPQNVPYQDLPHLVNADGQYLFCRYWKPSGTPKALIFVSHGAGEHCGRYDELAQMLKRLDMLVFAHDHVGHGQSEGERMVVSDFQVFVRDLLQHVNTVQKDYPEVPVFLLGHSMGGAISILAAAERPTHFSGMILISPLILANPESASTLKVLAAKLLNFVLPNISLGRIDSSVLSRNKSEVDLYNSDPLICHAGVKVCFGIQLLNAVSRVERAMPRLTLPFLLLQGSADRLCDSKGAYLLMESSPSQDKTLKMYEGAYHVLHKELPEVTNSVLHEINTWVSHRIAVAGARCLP
Method in brief: (§1)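 Rat brain preparations were used as the FAAH or MAGL enzyme source. Compounds were tested at 10 μM and the extract at 50 μg/mL, read as percent inhibition.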

[2] = biological target: T2, Fatty-acid amide hydrolase 1 (Rattus norvegicus) (UniProt P97612); experiment: Inhibition of FAAH in rat brain microsome using pyrenylbutanamide as substrate after 60 mins by HPLC analysis; type: microsomes; method in brief: as §1
T2 sequence (whole entry): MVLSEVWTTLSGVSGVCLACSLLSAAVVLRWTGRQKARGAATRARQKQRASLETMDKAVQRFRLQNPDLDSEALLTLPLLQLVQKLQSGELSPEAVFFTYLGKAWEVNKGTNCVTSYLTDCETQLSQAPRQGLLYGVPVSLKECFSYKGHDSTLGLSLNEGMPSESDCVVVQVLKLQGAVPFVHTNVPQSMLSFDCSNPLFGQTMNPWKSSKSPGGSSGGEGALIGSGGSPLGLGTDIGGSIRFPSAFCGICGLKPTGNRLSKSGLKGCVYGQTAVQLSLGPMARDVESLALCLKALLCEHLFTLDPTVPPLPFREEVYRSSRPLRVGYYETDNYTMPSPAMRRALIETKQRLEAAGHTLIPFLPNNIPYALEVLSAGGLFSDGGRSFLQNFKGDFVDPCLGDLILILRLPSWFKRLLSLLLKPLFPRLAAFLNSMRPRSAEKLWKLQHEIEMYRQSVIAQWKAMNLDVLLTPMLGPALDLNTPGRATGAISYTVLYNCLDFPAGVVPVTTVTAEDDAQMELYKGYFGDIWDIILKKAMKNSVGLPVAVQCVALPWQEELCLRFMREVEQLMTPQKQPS

[3] = biological target: G-protein coupled receptor 55 (Homo sapiens) (UniProt Q9Y2T6); experiment: Antagonist activity at human GPR55 expressed in CHO cells assessed as inhibition of LPI-induced beta-arrestin translocation at 10 uM after 90 mins by luminescence assay; type: cell-based
G-protein coupled receptor 55 (Homo sapiens), sequence (Q9Y2T6 whole entry, the tested form may be a part): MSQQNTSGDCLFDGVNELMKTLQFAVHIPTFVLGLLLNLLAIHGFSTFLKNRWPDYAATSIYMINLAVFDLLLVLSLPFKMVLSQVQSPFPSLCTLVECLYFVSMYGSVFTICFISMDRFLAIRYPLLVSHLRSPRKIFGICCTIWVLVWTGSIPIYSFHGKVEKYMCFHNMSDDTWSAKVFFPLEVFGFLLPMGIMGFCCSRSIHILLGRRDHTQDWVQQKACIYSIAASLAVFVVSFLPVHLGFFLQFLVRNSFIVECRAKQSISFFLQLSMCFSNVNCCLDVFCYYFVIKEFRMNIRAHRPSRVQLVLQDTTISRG
Method in brief: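 Human GPR55 expressed recombinantly in CHO cells. β-Arrestin recruitment stimulated by LPI (1 μM) was read as luminescence by β-galactosidase enzyme fragment complementation. Test agents at 10 μM, extract at 50 μg/mL, with the LPI response set to 100%. KB derived from the rightward shift of the LPI concentration-response curve with antagonist present at 10 μM. Three independent experiments in duplicate.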

Cannabinoid receptor 2 [4] = biological target: T3, Cannabinoid receptor 2 (Homo sapiens, UniProt P34972); experiment: Agonist activity at recombinant human CB2 receptor expressed in CHO cells assessed as inhibition of forskolin-induced cAMP accumulation at 100 uM after 5 mins by cAMP-competition binding assay relative to CP55,940; type: functional, cell-based
T3 sequence (P34972 whole entry): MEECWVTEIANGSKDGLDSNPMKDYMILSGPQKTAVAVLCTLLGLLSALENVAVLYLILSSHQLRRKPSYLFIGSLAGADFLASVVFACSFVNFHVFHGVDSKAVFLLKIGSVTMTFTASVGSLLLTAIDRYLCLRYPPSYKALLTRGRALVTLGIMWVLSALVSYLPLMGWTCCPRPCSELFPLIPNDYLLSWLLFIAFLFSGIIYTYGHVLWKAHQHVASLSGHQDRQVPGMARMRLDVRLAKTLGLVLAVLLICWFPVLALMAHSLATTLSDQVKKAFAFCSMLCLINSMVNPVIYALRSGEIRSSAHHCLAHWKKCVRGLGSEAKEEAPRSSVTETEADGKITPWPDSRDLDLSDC
Method in brief: (§2)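 Forskolin (10 μM)-stimulated cAMP accumulation in CHO cells stably expressing the human CB1 or CB2 receptor. Test agents at 100 μM. Efficacy given as a percentage of the maximal effect of the full agonist CP55,940 (1 μM), taken as 100%. At least three independent experiments, each run in duplicate.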

Cannabinoid receptor 1 [5] = biological target: T4, Cannabinoid receptor 1 (Homo sapiens, UniProt P21554); experiment: Agonist activity at recombinant human CB1 receptor expressed in CHO cells assessed as inhibition of forskolin-induced cAMP accumulation at 100 uM after 5 mins by cAMP-competition binding assay relative to CP55,940; type: functional, cell-based; method in brief: as §2
T4 sequence (P21554 whole entry): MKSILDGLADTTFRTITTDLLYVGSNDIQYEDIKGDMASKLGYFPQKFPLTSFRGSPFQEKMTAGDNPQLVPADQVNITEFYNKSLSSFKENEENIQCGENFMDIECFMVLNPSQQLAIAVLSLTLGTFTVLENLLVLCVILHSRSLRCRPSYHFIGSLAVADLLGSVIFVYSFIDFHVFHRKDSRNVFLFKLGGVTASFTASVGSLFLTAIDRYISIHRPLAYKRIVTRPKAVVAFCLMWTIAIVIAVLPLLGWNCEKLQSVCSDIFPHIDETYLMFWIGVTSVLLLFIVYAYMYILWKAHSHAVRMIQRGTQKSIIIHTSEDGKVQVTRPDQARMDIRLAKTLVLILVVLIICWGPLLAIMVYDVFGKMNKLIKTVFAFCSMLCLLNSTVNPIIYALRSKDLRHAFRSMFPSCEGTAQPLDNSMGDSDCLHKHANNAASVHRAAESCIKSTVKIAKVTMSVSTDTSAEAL

Cannabinoid receptor 2 [6] = biological target: T3, Cannabinoid receptor 2; experiment: Agonist activity at recombinant human CB2 receptor expressed in CHO cells assessed as inhibition of forskolin-induced cAMP accumulation after 5 mins by cAMP-competition binding assay; type: functional, cell-based
Cannabinoid receptor 1 [7] = biological target: T4, Cannabinoid receptor 1; experiment: Agonist activity at recombinant human CB1 receptor expressed in CHO cells assessed as inhibition of forskolin-induced cAMP accumulation after 5 mins by cAMP-competition binding assay; type: functional, cell-based
Cannabinoid receptor 2 [8] = biological target: T3, Cannabinoid receptor 2; experiment: Displacement of [3H]CP55,940 from recombinant human CB2 receptor expressed in CHO cells after 2 hrs by liquid scintillation counting; type: cell-based
Cannabinoid receptor 1 [9] = biological target: T4, Cannabinoid receptor 1; experiment: biochemical; type: cell-based, CHO
Cannabinoid receptor 2 [10] = biological target: T3, Cannabinoid receptor 2; experiment: Partial agonist activity at recombinant human CB2 receptor expressed in CHO cells assessed as inhibition of forskolin-induced cAMP accumulation at 100 uM after 5 mins by cAMP-competition binding assay relative to CP55,940; type: functional, cell-based
Method in brief: (§3)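 CHO cells recombinantly expressing human CB1 or CB2 receptor; forskolin (10 μM)-stimulated cAMP accumulation inhibited by test compound over a concentration range. Efficacy measured at 100 μM relative to the maximal effect of full agonist CP55,940 (1 μM) = 100%. EC50 from concentration-response curves; at least three independent experiments in duplicate, means ± SEM.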

[11] = biological target: G-protein coupled receptor 55 (Homo sapiens) (UniProt Q9Y2T6); experiment: Antagonist activity at human GPR55 expressed in CHO cells assessed as inhibition of LPI-induced beta-arrestin translocation after 90 mins by luminescence assay; type: cell-based
Method in brief: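 CHO cells expressing human GPR55; β-arrestin recruitment read as luminescence by β-galactosidase enzyme fragment complementation. LPI agonist curves run with and without test compound at 10 μM, giving a parallel shift from which KB was derived; single-point inhibition tested against LPI at 1 μM (100%). Three independent experiments in duplicate, means ± SEM.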

Cannabinoid receptor 2 [12] = biological target: T3, Cannabinoid receptor 2; settings: CHO, 10 uM
CHO = experiment: Ratio of EC50 for recombinant human CB1 receptor expressed in CHO cells to recombinant human CB2 receptor expressed in CHO cells assessed as inhibition of forskolin-induced cAMP accumulation; type: cell-based
Cannabinoid receptor 1 [13] = biological target: T4, Cannabinoid receptor 1; experiment: Partial agonist activity at recombinant human CB1 receptor expressed in CHO cells assessed as inhibition of forskolin-induced cAMP accumulation at 100 uM after 5 mins by cAMP-competition binding assay relative to CP55,940; type: functional, cell-based; method in brief: as §3

SMILES | inhibition [1] | inhibition [2] | inhibition [3] [%] | Efficacy (Cannabinoid receptor 2 [4]) [%] | Efficacy (Cannabinoid receptor 1 [5]) [%] | EC50 (Cannabinoid receptor 2 [6]) [µM] | EC50 (Cannabinoid receptor 1 [7]) [µM] | Ki (Cannabinoid receptor 2 [8]) [µM] | Ki (Cannabinoid receptor 1 [9]) [µM] | EC50 (Cannabinoid receptor 2 [10]) [µM] | Kb [11] [µM] | Efficacy (Cannabinoid receptor 2 [12]) [%] | Ratio EC50 (CHO) | EC50 (Cannabinoid receptor 1 [13]) [µM]
C/C=C/c1ccc(O)c(-c2cc(/C=C/C)ccc2O)c1 | inactive | inactive | 0 | 55 | 134 | 8.73 | > 10 | 3.14 | > 10 |  |  |  |  | 
C=CCc1ccc(O)c(-c2cc(CC(O)CO)ccc2O)c1 (racemic) | inactive | inactive | 4 |  |  |  |  | > 10 | > 10 |  |  |  |  | 
C=CCc1ccc(O)c(-c2ccc(O)c(CC=C)c2)c1 [HONOKIOL] | inactive | inactive | 42 | 0 | 168 |  | > 10 | 5.61 | 6.46 |  |  |  |  | 
CCCc1ccc(O)c(-c2cc(CCC)ccc2O)c1 | inactive | inactive | 96 |  | 124 |  | 9.01 | 0.416 | 2.26 | 0.17 | 13.3 | 49 |  | 
CCCCCCC(C)(C)c1ccc([C@@H]2C[C@H](O)CC[C@H]2CCCO)c(O)c1 |  |  | 92 |  |  |  |  |  |  |  | 1.89 |  |  | 
C=CCc1ccc(O)c(-c2cc(CC=C)ccc2O)c1 [MAGNOLOL] | inactive | inactive | 0 | 31 | 62 |  |  | 1.44 | 3.15 | 3.28 |  |  | 6 | 18.3

Source: ChEMBL document CHEMBL2331083, “Magnolia Extract, Magnolol, and Metabolites: Activation of Cannabinoid CB2 Receptors and Blockade of the Related GPR55” (ACS Med Chem Lett, 2013)
